Data: PMC4430358 (Bioorganic & medicinal chemistry letters, 2015)
Entries after “also recorded” stand apart in the source; their conditions may differ.

Experiments:
[1] = system: GROα-mediated intracellular calcium release in isolated human PMNs; test: Inhibition of GROα-mediated intracellular calcium release in isolated human PMNs; type: cell-based; settings: for activity in the PMN assay: compared to compound 5; for fold drop in activity relative to compound 5: PMN calcium release assay
CXCR2 = target: T1, CXCR2 (Homo sapiens, UniProt P25025); test: PathHunter β-arrestin assay; type: cell-based
T1 sequence (P25025 1-360): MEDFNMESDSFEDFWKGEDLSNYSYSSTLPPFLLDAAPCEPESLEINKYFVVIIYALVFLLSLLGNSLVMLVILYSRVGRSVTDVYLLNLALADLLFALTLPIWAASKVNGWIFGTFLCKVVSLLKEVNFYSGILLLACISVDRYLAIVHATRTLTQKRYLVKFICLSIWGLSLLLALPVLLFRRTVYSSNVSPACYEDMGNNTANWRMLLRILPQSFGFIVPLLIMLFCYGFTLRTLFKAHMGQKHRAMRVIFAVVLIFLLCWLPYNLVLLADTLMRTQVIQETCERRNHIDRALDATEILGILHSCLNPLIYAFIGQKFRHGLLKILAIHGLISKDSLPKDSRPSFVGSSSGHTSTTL

[2] = Solubility in aqueous systems; type: physicochemical
[3] = Metabolic stability in monkey liver microsomes; type: in vitro ADME; settings: Microsome stability (% remaining @ 60 min) monkey, 37°C, LC-MS
Sprague-Dawley rats = test: Ozone rat model of pulmonary inflammation; type: in vivo; settings: 1 mg/kg IV at t = 0, 5 and 9 h; 1 ppm ozone 4 h; BALF at 24 h
How it was run: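 Sprague-Dawley rats, n = 4 per cohort, given IV vehicle (negative and positive groups) or test compound at 1 mg/kg at t = 0. They were then exposed to air (negative) or 1 ppm ozone for 4 h and redosed at 5 and 9 h. At 24 h rats were sacrificed and BALF collected. Cells were spun down, Wright-Giemsa stained and counted. BALF protein was measured by Bradford assay.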

[4] = Metabolic stability in rat liver microsomes; type: in vitro ADME
How it was run: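 Test compound at 1 μM incubated with isolated rat liver microsomes for 60 min at 37 °C. Samples analysed by LC-MS at 0 and 60 min. Result expressed as percent parent remaining at 60 min.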

Rat pharmacokinetics = type: in vivo; settings: 1 mg/kg oral gavage in neat Labrasol; for plasma levels after oral gavage: LLOQ approximately 20 nM
healthy subjects = settings: clinical evaluation; cited from earlier work

## COc1cc(CSc2ccc(C(=O)Nc3ccc(F)cc3)cn2)c(B(O)O)cc1OC [Compound 12]
[1]
  activity in the PMN assay: complete lack of activity

## O=C(Nc1ccc(F)cc1)c1ccc(SCc2cc3c(cc2B(O)O)OCO3)nc1 [Compound 13]
[1]
  activity in the PMN assay: complete lack of activity

## O=C(Nc1ccc(F)cc1)c1ccc(SCCc2ccccc2B(O)O)nc1 [Compound 11]
[1]
  fold drop in activity relative to compound 5: 10 fold

## COc1ccc(B(O)O)c(CSc2ccc(C(=O)Nc3ccc(F)cc3)cn2)c1 [Compound 14]
[1]
  fold drop in activity relative to compound 5: 2 fold

## O=C(Nc1ccc(F)cc1)c1ccc(SCCCCB(O)O)nc1 [Compound 10]
[1]
  fold drop in activity relative to compound 5: 18 fold

## O=C(Nc1ccc(F)cc1)c1ccc(SCc2cc(OC(F)(F)F)ccc2B(O)O)nc1 [Compound 6, 6-(2-boronic acid-5-trifluoromethoxy-benzylsulfanyl)-N-(4-fluoro-phenyl)-nicotinamide]
CXCR2
  mode of action: full antagonist
[2]
  solubility in aqueous systems: insolubility in aqueous systems
[3]
  remaining at 1 h, 1 μM: > 90%
Sprague-Dawley rats
  PMN influx to the lungs (BALF): significantly decreased PMN influx to the lungs to near undetectable levels; also recorded: potent inhibition of PMN recruitment; also recorded: potent inhibition of neutrophil influx
  macrophage influx (BALF): significantly decreased
[4]
  remaining at 1 h, 1 μM: > 90%
Rat pharmacokinetics
  Rat PK AUC Oral: <LLOQ
  plasma levels after oral gavage: < 20 nM

## O=C(Nc1ccc(F)cc1)c1ccc(SCc2cc(F)ccc2B(O)O)nc1 [Compound 15]
[1]
  activity in the PMN assay: equipotent

## CC[C@@H](Nc1c(Nc2cccc(C(=O)N(C)C)c2O)c(=O)c1=O)c1ccc(C)o1 [navarixin]
Healthy subjects
  ozone inhalation-induced sputum PMN recruitment: inhibited

## O=C(Nc1ccc(F)cc1)c1ccc(SCc2ccccc2B(O)O)nc1 [Compound 5]
[2]
  solubility in aqueous systems: insolubility in aqueous systems
Rat pharmacokinetics
  Rat PK AUC Oral: <LLOQ
  plasma levels after oral gavage: < 20 nM

## O=C(Nc1ccc(F)cc1)c1ccc(SCc2cccc(B(O)O)c2)nc1 [Compound 8]
[1]
  fold drop in activity relative to compound 5: 30 fold
